Columns and labels:
Assay type in all cases: binding
[1] = molecular target: c-di-GMP; test: Isothermal titration calorimetry; conditions: ITC, 50 mM Tris·HCl pH 8.0, 100 mM NaCl, 15 °C; one-site model
How it was run: (§1)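 Peptide or protein, c-di-GMP and buffer were degassed for 15 min; runs at 15 °C. Format 1: cell held about 10 µM peptide/protein and syringe about 200 µM c-di-GMP, 30 injections at 250-s spacing. Format 2 (reverse): cell held about 20 µM c-di-GMP and syringe about 100 µM peptide/protein, 18 injections at 120-s spacing. Concentrations were set by absorbance at 1-cm path.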

[2] = tested on: pGpG; test: Microscale thermophoresis; conditions: N-terminally FITC-labeled CSP4
How it was run: (§2)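 Binding of nucleotides to an N-terminally FITC-labelled, C-terminally amidated synthetic peptide (≥70% purity, dissolved in ultrapure water, concentration by spectrophotometry). Measured by microscale thermophoresis in standard-treated capillaries with blue-channel fluorescence, 30 s infrared heating at 50% of maximum laser power, then 5 s cooling. Buffer: 50 mM Tris·HCl pH 8.0, 100 mM NaCl, 0.1% polysorbate 20.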

[3] = tested on: GTP; test: Microscale thermophoresis; conditions: N-terminally FITC-labeled CSP4
How it was run: as §2

[4] = tested on: c-di-GMP; test: Microscale thermophoresis; conditions: N-terminally FITC-labeled CSP4
How it was run: as §2

[5] = tested on: 3′3′-cGAMP; test: Microscale thermophoresis; conditions: N-terminally FITC-labeled CSP4
How it was run: as §2

[6] = tested on: 3′3′-c-di-AMP; test: Microscale thermophoresis; conditions: N-terminally FITC-labeled CSP4
How it was run: as §2

[7] = tested on: GMP; test: Microscale thermophoresis; conditions: N-terminally FITC-labeled CSP4
How it was run: as §2

[8] = tested on: 2′3′-cGAMP; test: Microscale thermophoresis; conditions: N-terminally FITC-labeled CSP4
How it was run: as §2

[9] = molecular target: CSP10 (Caulobacter vibrioides, UniProt A0A0H3CCM2, K168R/R155A)
[10] = molecular target: CSP14 (Caulobacter vibrioides, UniProt A0A0H3CCM2, K168R/N159A)
[11] = molecular target: CSP17 (Caulobacter vibrioides, UniProt A0A0H3CCM2, D162A/K168R)
[12] = molecular target: CSP32 (Caulobacter vibrioides, UniProt A0A0H3CCM2, DEL161/K168R)
[13] = molecular target: CSP28 (Caulobacter vibrioides, UniProt A0A0H3CCM2, DEL157/K168R)
[14] = molecular target: CSP11 (Caulobacter vibrioides, UniProt A0A0H3CCM2, K168R/R156A)
[15] = molecular target: CSP26 (Caulobacter vibrioides, UniProt A0A0H3CCM2, A171L/K168R)
[16] = molecular target: CSP22 (Caulobacter vibrioides, UniProt A0A0H3CCM2, K168R/R167A)
[17] = molecular target: CSP12 (Caulobacter vibrioides, UniProt A0A0H3CCM2, K168R/R157A)
[18] = molecular target: CSP25 (Caulobacter vibrioides, UniProt A0A0H3CCM2, K168R/K170A)
[19] = molecular target: CSP7 (Caulobacter vibrioides, UniProt A0A0H3CCM2, K168R)
[20] = molecular target: CSP27 (Caulobacter vibrioides, UniProt A0A0H3CCM2, D172A/K168R)
[21] = molecular target: CSP15 (Caulobacter vibrioides, UniProt A0A0H3CCM2, K168R/S160A)
[22] = molecular target: CSP30 (Caulobacter vibrioides, UniProt A0A0H3CCM2, DEL159/K168R)
[23] = molecular target: CSP1 (Caulobacter vibrioides, UniProt A0A0H3CCM2)
How it was run: as §1

[24] = molecular target: CSP4 (Caulobacter vibrioides, UniProt A0A0H3CCM2, K168R)
[25] = molecular target: CSP2 (Caulobacter vibrioides, UniProt A0A0H3CCM2, K168R)
[26] = molecular target: CSP31 (Caulobacter vibrioides, UniProt A0A0H3CCM2, DEL160/K168R)
[27] = molecular target: CSP16 (Caulobacter vibrioides, UniProt A0A0H3CCM2, A161L/K168R)
[28] = molecular target: CSP3 (Caulobacter vibrioides, UniProt A0A0H3CCM2, K168R)
[29] = molecular target: CSP13 (Caulobacter vibrioides, UniProt A0A0H3CCM2, F158A/K168R)
[30] = molecular target: CSP18 (Caulobacter vibrioides, UniProt A0A0H3CCM2, K168R/Y163A)
[31] = molecular target: CSP20 (Caulobacter vibrioides, UniProt A0A0H3CCM2, G165A/K168R)
[32] = molecular target: CSP29 (Caulobacter vibrioides, UniProt A0A0H3CCM2, DEL158/K168R)
[33] = molecular target: H6-MBP-CSP2 (Caulobacter vibrioides, UniProt A0A0H3CCM2, K168R)
[34] = molecular target: CSP9 (Caulobacter vibrioides, UniProt A0A0H3CCM2, D154A/K168R)
[35] = molecular target: CSP6 (Caulobacter vibrioides, UniProt A0A0H3CCM2, K168R)
[36] = molecular target: CSP21 (Caulobacter vibrioides, UniProt A0A0H3CCM2, K168R/P166A)
[37] = molecular target: CSP23 (Caulobacter vibrioides, UniProt A0A0H3CCM2, K168A)
[38] = molecular target: CSP19 (Caulobacter vibrioides, UniProt A0A0H3CCM2, K164A/K168R)

CSP1, sequence (A0A0H3CCM2 140-174): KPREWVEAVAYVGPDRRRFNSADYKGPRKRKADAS
CSP2, sequence (A0A0H3CCM2 140-174 K168R): as the sequence (A0A0H3CCM2 140-174) above, with K29R counted along it
H6-MBP-CSP2, sequence (A0A0H3CCM2 140-174 K168R): as the sequence (A0A0H3CCM2 140-174) above, with K29R counted along it
CSP3, sequence (A0A0H3CCM2 144-172 K168R): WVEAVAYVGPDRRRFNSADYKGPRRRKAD

For RRRFNSADYKGPRRR [CSP5], the “Kd to c-di-GMP” value [1] was “No binding”.

Ac-DRRRFNSADYKGPRRRKAD-NH2 [CSP4] was tested, and the “binding of pGpG (MST)” value [2] was “none of the related nucleotides or CDNs was able to bind”, the “binding of GTP (MST)” value [3] was “none of the related nucleotides or CDNs was able to bind” and the “binding of c-di-GMP (MST)” value [4] was “only c-di-GMP binding to CSP4 was observed”. The “binding of 3′3′-cGAMP (MST)” value [5] was “none of the related nucleotides or CDNs was able to bind”, the “binding of 3′3′-c-di-AMP (MST)” value [6] was “none of the related nucleotides or CDNs was able to bind” and the “binding of GMP (MST)” value [7] was “none of the related nucleotides or CDNs was able to bind”. The “binding of 2′3′-cGAMP (MST)” value [8] was “none of the related nucleotides or CDNs was able to bind”.

With Nc1nc2c(ncn2[C@@H]2O[C@@H]3CO[P@](=O)(O)O[C@H]4[C@@H](O)[C@H](n5cnc6c(=O)[nH]c(N)nc65)O[C@@H]4CO[P@](=O)(O)O[C@H]3[C@H]2O)c(=O)[nH]1 [c-di-GMP, cyclic diguanylate (3'3'-c-di-GMP)] the Kd [9] was 1470 nM, the Kd [10] was 221 nM and the Kd [11] was 145 nM. The Kd [12] was 338 nM, the Kd [13] was 1040 nM and the Kd [14] was 1510 nM. It also gave a Kd [15] of 251 nM, a Kd [16] of 1830 nM and a Kd [17] of 782 nM. It also gave a Kd [18] of 273 nM, a Kd [19] of 1710 nM and a Kd [20] of 1720 nM. The Kd [21] was 209 nM, the Kd [22] was 1250 nM and the Kd [23] was 108 nM. It also gave a Kd [24] of 177 nM, a Kd [25] of 19 nM and a Kd [26] of 439 nM. For the same molecule, the Kd [27] was 102 nM, the Kd [28] was 154 nM and the Kd [29] was 140 nM. For the same molecule, the Kd [30] was 4370 nM, the Kd [31] was 7660 nM and the Kd [32] was 1270 nM. For the same molecule, the Kd [33] was 125 nM, the Kd [34] was 1750 nM and the Kd [35] was 1410 nM. It also gave a Kd [36] of 346 nM, a Kd [37] of 4800 nM and a Kd [38] of 261 nM.

For DRRRFNSADYKGPRRR [CSP8], the “Kd to c-di-GMP” value [1] was “No binding”.

Source: article PMC7382256 (Proceedings of the National Academy of Sciences of the …, 2020)
